Results pooled from the literature.
Each line is one published result; the experiments were not run side by side. ≈ marks a conversion by molar mass, not a printed value.

Structure (SMILES) | tested on | test | conditions | endpoint | value
O=C(Nc1ccc(F)cc1)c1ccc(COC(Cn2ccnc2)c2ccc(Cl)cc2Cl)cc1 (centres unmarked) | Nakaseomyces glabratus | microbial growth, broth dilution | – | MIC80 | 0.25 µg/mL (≈ 0.516 µM)
Cc1cccc(NC(=O)Nc2ccc(-c3ccc4ncn(Cc5ccccc5)c(=O)c4c3)cn2)c1 | HCC827 | cell growth or viability, CCK-8 | 72 h | IC50 | 7.31 µM
COc1cc(C2=CCCc3c2ccc(OC)c3OCc2ccc([N+](=O)[O-])s2)cc(OC)c1OC | – | tubulin polymerisation, inhibitor | 20 min | IC50 | > 20 µM
CC(C)(C)c1cc(NC(=O)Nc2ccc(-c3cn4c(n3)sc3cc(OCCN5CCOCC5)ccc34)cc2)no1 | HCC827 | cell growth or viability | 72 h | GI50 | > 10 µM
COc1ccc(NC(=O)c2ccc(COC(Cn3ccnc3)c3ccc(Cl)cc3Cl)cc2)cc1 (centres unmarked) | Nakaseomyces glabratus | microbial growth, broth dilution | – | MIC80 | 0.125 µg/mL (≈ 0.252 µM)
CCCn1cnc2ccc(-c3ccc(NC(=O)c4ccccc4)nc3)cc2c1=O | HCC827 | cell growth or viability, CCK-8 | 72 h | IC50 | 0.1 µM
COc1cc(C2=CCCc3c2ccc(OC)c3OC(C)c2cnc([N+](=O)[O-])n2C)cc(OC)c1OC (centres unmarked) | – | tubulin polymerisation, inhibitor | 20 min | IC50 | > 20 µM
Cc1nc(Nc2ncc(C(=O)Nc3c(C)cccc3Cl)s2)cc(N2CC[C@H](O)C2)n1 | OCI-LY19 | cell growth or viability, ATP luminescence | 10 µM, 72 h | inhibition | 9%
O=C(Nc1cccc2ccccc12)c1ccc(COC(Cn2ccnc2)c2ccc(Cl)cc2Cl)cc1 (centres unmarked) | Nakaseomyces glabratus | microbial growth, broth dilution | – | MIC80 | 8 µg/mL (≈ 15.5 µM)
Cc1n[nH]c2ccc3nc(-c4ccc(C(=O)NCCN(C)C)cc4)c4c(c3c12)CCCCC4 | HCC827 | cell growth or viability | 72 h | GI50 | 7.12 µM
CCCCn1cnc2ccc(-c3ccc(NC(=O)NC(C)(C)C)nc3)cc2c1=O | HCC827 | cell growth or viability, CCK-8 | 72 h | IC50 | 3.97 µM
COc1cc(C2=CCCCc3c2ccc(OC)c3OCc2cnc([N+](=O)[O-])n2C)cc(OC)c1OC | – | tubulin polymerisation, inhibitor | 20 min | IC50 | > 20 µM
O=C(Nc1ccc(C(F)(F)F)cc1)c1ccc(COC(Cn2ccnc2)c2ccc(Cl)cc2Cl)cc1 (centres unmarked) | Nakaseomyces glabratus | microbial growth, broth dilution | – | MIC80 | 0.125 µg/mL (≈ 0.234 µM)
CCCCC(=O)Nc1ccc(-c2ccc3ncn(CC4CC4)c(=O)c3c2)cn1 | HCC827 | cell growth or viability, CCK-8 | 72 h | IC50 | 0.056 µM
COc1cc(C2=CCCc3c2ccc(OC)c3OCc2cnc([N+](=O)[O-])n2C)cc(OC)c1OC | – | tubulin polymerisation, inhibitor | 20 min | IC50 | > 20 µM
CCCCn1cnc2ccc(-c3ccc(NC(=O)NCc4ccccc4)nc3)cc2c1=O | HCC827 | cell growth or viability, CCK-8 | 72 h | IC50 | 0.32 µM
Cc1n[nH]c2ccc3nc(-c4ccc(C(=O)NCCN(C)C)cc4F)c4c(c3c12)CCCCC4 | HCC827 | cell growth or viability | 72 h | GI50 | 4.87 µM
